Bioassay records: PubChem, several laboratories
An excerpt weighted towards active compounds, which were near 4.6% of everything screened.
Arbovirus anti – antivirals against arbovirus infection, primary screen, cell-based, full library, 10K replicate subset; arbovirus infection cell-based antiviral screen; inhibition, % at 10 µM; AID 1251, 2008; 200,000 compounds, 0.37% hits; in the data active = inhibition above about 30%
WT yeast gro inh – growth inhibition of WT strain, primary screen, mitochondrial fusion inhibitor project, WT and mutant strains, chemical genetic | mitochondrial fusion phenotypic screen | inhibition, % at 10 µM | 190,000 compounds, 2.1% hits; in the data active = inhibition above about 58%; tested in S. cerevisiae
Hck-Nef inh – inhibitors of Nef-activated human Hck kinase, primary screen, biochemical, Z-Lyte FRET, 384-well, Hck-YEEI. Tyrosine-protein kinase HCK (Homo sapiens), P08631. Recombinant Hck-YEEI plus Nef, Z-Lyte FRET kinase assay. inhibition, % at 20 µM. 220,000 compounds, 0.68% hits;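 active = Hck-Nef kinase inhibition above about 50%, limit read from the data; inactive = inhibition below that limit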;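 note: 0% = DMSO with Hck plus Nef and 100% = Hck alone without Nef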
Target sequence (P08631 whole entry, looked up): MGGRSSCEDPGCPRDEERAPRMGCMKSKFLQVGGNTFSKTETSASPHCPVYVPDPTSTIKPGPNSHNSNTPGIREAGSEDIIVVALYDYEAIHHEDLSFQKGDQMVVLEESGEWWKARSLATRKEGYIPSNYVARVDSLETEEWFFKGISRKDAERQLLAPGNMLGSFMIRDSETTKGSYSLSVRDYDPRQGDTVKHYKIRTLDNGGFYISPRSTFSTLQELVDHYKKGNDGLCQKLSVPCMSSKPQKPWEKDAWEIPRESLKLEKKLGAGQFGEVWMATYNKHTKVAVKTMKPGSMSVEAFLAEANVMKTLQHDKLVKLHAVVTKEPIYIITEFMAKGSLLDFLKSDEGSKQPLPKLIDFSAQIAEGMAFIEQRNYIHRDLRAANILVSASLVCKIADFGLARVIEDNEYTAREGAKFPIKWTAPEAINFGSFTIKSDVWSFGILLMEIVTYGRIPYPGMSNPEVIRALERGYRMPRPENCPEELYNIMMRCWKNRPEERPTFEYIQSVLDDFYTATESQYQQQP
RAM inhibit – inhibitors of the yeast RAM network, primary screen, dse1pr::URA3 reporter, 5-FOA selection | 190,000 compounds, 1.8% hits | S. cerevisiae dse1pr::URA3 reporter, 5-FOA growth OD615, 2 d; analog-sensitive cbk1-as2 kinase mutant strain | inhibition, % at 50 µM | AID 868, 2007;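 active = inhibition above a set limit, 3 SD over mean compound inhibition, cut at about 8.4% in these data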;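 note: 0% = DMSO-only wells with no growth and 100% = 10 µM 1-NA-PP1 full growth; inhibition rescues growth on 5-FOA so higher OD means more RAM inhibition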
p47phox inh – p47phox/p22phox peptide binding inhibitors, primary screen, biochemical, uHTS, NADPH oxidase regulatory subunit; inhibition, % at 24.7 µM; fluorescence polarization, 2 h; 220,000 compounds, 0.53% hits; AID 1274, 2008; Neutrophil cytosol factor 1 (Homo sapiens), P14598;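 active = inhibition above about 30%, limit read from the data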;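 note: 0% = p47phox with labelled peptide and 100% = labelled peptide alone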
Calb biofilm kill – clotrimazole potentiators killing C. albicans biofilm, primary screen, 4-compound mixtures; C. albicans biofilm persisters + clotrimazole, fluorescence viability; primary screen in compound mixtures of four per well; inhibition, % at 7.6 µM; 120,000 compounds, 0.02% hits; AID 1242, 2008;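 active = inhibition above 30.3% in the primary screen of four-compound pools, then above 30% when the compound was retested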;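 note: compounds exposed to preformed 24 h biofilms for 48 h; 0% = untreated biofilm control and 100% = clotrimazole plus chlorhexidine kill blank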
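Test system: C. albicans biofilms. Buffer or medium: RPMI/MOPS medium, pH 7.0. Timing: 48 h compound exposure at 37 °C. Technique: Alamar Blue fluorescence. Evaluation: percent inhibition of biofilm viability.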
* = called active by the depositor; · = no result given; + = active, no number.

SMILES	Arbovirus anti	WT yeast gro inh	Hck-Nef inh	RAM inhibit	p47phox inh	Calb biofilm kill
O=C(c1ccccc1)c1ccc2nc(-c3ccc(NC(=O)c4ccccc4Br)cc3)[nH]c2c1	-25	-27	2	8.7*	-21	·
Cc1ccc(C2CCN(C(=S)Nc3cccc(C)c3)C2)cc1 (stereo not given)	8	78*	-4	6	0	15
CC(C)C1Nc2ccc(C(=O)O)cc2C2C=CCC21 (stereo not given)	15	-22	38	3	-9	5
O=C(Oc1ccc(C(=S)N2CCCCC2)cc1)c1ccccc1F	1	15	14	2	8	18
COc1ccc2oc3cc(C)[n+]([O-])c(-c4ccc(Br)cc4)c3c2c1	25	18	0	1	5	1
NC(=O)CSc1nnc(-c2ccc3c(c2)OCO3)o1	-3	8	2	1	-2	10
Cc1ccccc1-n1c(=O)c(C#N)cc2c(=O)n3ccccc3nc21	-10	1	+	3	-14	·
Cc1cc(C)c(S(=O)(=O)N(C)CC(=O)N2CCCCC2)c(C)c1	-3	-18	-3	1	-9	·
CCOC(=O)c1c(O)c2c(n(Cc3ccco3)c1=O)CCCC2	31*	5	-3	-1	-6	·
CN1CCC2(CC1)Nc1nc(SCc3ccc(Cl)cc3)nn1C1=C2CN(C)CC1	-27	66*	0	-1	6	·
O=C(CNC(=O)c1ccco1)OC(C(=O)c1ccccc1)c1ccccc1 (stereo not given)	6	3	0	0	10	·
CC#C[C@]1(O)CC[C@H]2[C@@H]3CCC4=CC(=O)CCC4=C3[C@@H](c3ccc(N(C)C)cc3)C[C@@]21C	-10	87*	-1	3	0	10
O=C(O)CCCCC1CCSS1 (stereo not given)	-20	-5	101*	2	-59	4
Cc1ccc(-n2c(C)cc(C(=O)NS(=O)(=O)c3ccc(C)cc3)c2C)cc1	-3	-29	1	8.6*	-3	-8
COC(=O)c1sc(-c2ccc(Cl)cc2)cc1NC(=O)COCC(=O)O	·	·	18	·	-5	18
CCOCCCNC(=O)C(c1ccc(OC)cc1)N(Cc1cccs1)C(=O)c1ccccn1 (stereo not given)	-6	24	19	1	-3	17
COc1ccc(C(C)(C)C)cc1NC(=O)Nc1ccc2c(c1)OCO2	-1	68*	1	4	-8	·
Cc1ccc(NC(=S)N(Cc2cccs2)Cc2cc3cccc(C)c3[nH]c2=O)cc1	12	19	3	4	-8	0
O=C(N/N=C(\c1ccccc1)c1ccccn1)c1cccc([N+](=O)[O-])c1	-28	43	20	0	-9	22
Cc1ccc(CN=c2c([N+](=O)[O-])nn(-c3cccc(Cl)c3)n2O)cc1	-28	61*	27	4	13	13
CC(=O)Nc1ccc(S(=O)(=O)N2CCC(c3nc4ccc(C)cc4[nH]3)CC2)cc1	-10	0	-1	0	-11	·
Cc1cccc(OCCCSc2nc3ccc(C)cc3[nH]2)c1	-26	82*	0	1	-9	·
CC(C)(C)c1ccc(C(=O)NNC(=O)C2CCCCC2)cc1	2	-8	2	2	31*	16
COC/C=C/C1=CC2=CC(=O)C(C)(OC(=O)c3cnc4ccccc4n3)C(=O)C2=CN1CCCCO (stereo not given)	·	·	8	·	7	20
Cc1ccc(S(=O)(=O)NCCOc2nc(N(C)C)nc(N(C)C)n2)cc1	·	·	3	·	-2	22
SMILES	Arbovirus anti	WT yeast gro inh	Hck-Nef inh	RAM inhibit	p47phox inh	Calb biofilm kill
CCOc1ccc(OCCOCCn2ccnc2)cc1	9	·	1	1	5	·
CCOc1cccc(Oc2ncccc2C(=O)/C(C#N)=C/N(C)C)c1	0	95*	0	0	-16	·
CN(C(=O)CSc1nnc(-c2ccc(Cl)cc2)n1CC1CCCO1)C1CCS(=O)(=O)C1 (stereo not given)	2	-18	3	1	6	9
O=C(CSc1nnc(SCc2ccc(Cl)cc2)s1)N/N=C/c1c[nH]c2ccccc12	-23	3	29	2	43*	7
Cc1ccc2c(c1)c(C)cc[n+]2Cc1ccccc1	7	15	3	1	1	12
Clc1cccc(Cl)c1Cn1cnc2c(N3CCCCCC3)ncnc21	-7	75*	13	-1	-13	·
O=C(O)c1ccc(S(=O)(=O)Nc2cccc(CP(=O)(c3ccccc3)c3ccccc3)c2)cc1	·	·	-6	·	-7	17
N=c1c(C(=O)NCc2ccc(F)cc2)cc2c(=O)n3ccccc3nc2n1CCCN1CCOCC1	-4	-10	69*	1	3	·
C[C@H](NC(=O)[C@@H]1CCC(=O)N1Cc1ccco1)c1ccccc1	11	1	5	3	-8	11
CCC(=O)N1CCN(c2ccccc2NC(=O)COc2cc(C)ccc2C(C)C)CC1	-29	67*	6	7	-11	·
C=CCc1ccc(O)c(-c2ccc(O)c(CC=C)c2)c1	-20	63*	5	-2	-9	2
CC1CCN(S(=O)(=O)N2CCC(C(=O)NCCC3=CCCCC3)CC2)CC1	2	4	-18	3	-20	7
COc1ccc(-c2nc(NC(=O)CSc3nnc(C)s3)ns2)cc1	6	-11	1	3	-22	·
Nc1nc(N)nc(-c2ccc(Oc3ccccc3)cc2)n1	0	21	19	6	-8	·
COc1ccc(/C(C)=N/NC(=S)Nc2cc(C)ccc2C)cc1	1	67*	-28	2	-1	17
CC1C(c2ccccc2)N(C)C(c2ccccc2)CC1(O)c1ccc(F)cc1 (stereo not given)	-29	69*	3	-1	-2	-1
CCOc1ccc(NC(=O)NC(=O)N(C(C)C)S(C)(=O)=O)cc1	-2	-17	23	3	-2	20
CCn1nc(C(=O)OCC(=O)N2CC(=O)Nc3ccccc32)c2ccccc2c1=O	-1	-20	0	2	-5	15
Cc1ccc(OCCCCn2cnc3ccccc32)cc1	13	65*	0	1	-16	15
Cc1ccc(OCC(=O)Nc2ccccc2N2CCCC2)c(C)c1	7	66*	19	-1	-6	0
N/C(CSc1ncccc1C(F)(F)F)=N\O	·	·	19	·	-8	20
O=C(CSc1nnc(-c2ccncc2)n1-c1ccccc1)Nc1ccc(C(=O)O)cc1	3	-9	16	1	6	15
O=C(c1ccc(Cl)cc1)c1c[nH]c(C(=O)C(Cl)(Cl)Cl)c1	-40	82*	3	0	-3	·
